PMC3669693 (Journal of neuroimmune pharmacology : the official journal …, 2012)
Values joined by “and” are separate entries in the source; they are usually repeats but may differ in a detail not shown here. Equal entries are not always repeated. Where two headings read alike, the source gives them in different places.

What was measured:
GPR55 [1] = molecular target: T1, GPR55 (Homo sapiens, UniProt Q9Y2T6); conditions: cited from earlier work
GPR55 [2] = molecular target: T1, GPR55; test: GPR55 internalization assay, immunocytochemistry; assay type: cell-based; conditions: for GPR55 receptor internalization, compound alone: 40 min, RT; for effect on GPR55 internalization induced by ML184, ML185, ML186: 10 μM pre-incubation, agonist 5 μM of each ML compound; for effect on LPI-induced GPR55 internalization / effect on SR141716A-induced GPR55 internalization / GPR55 receptor localization, compound alone: 10 μM; for effect on LPI-induced GPR55 internalization / effect on SR141716A-induced GPR55 internalization: 15 min pre-incubation; for effect on LPI-induced GPR55 internalization: agonist 3 μM LPI; for effect on SR141716A-induced GPR55 internalization: agonist 30 μM SR141716A; for GPR55 receptor localization, compound alone: no agonist
GPR55 [3] = molecular target: T1, GPR55; test: β-arrestin assessment of GPR55 activation; assay type: cell-based; conditions: for maximal inhibition of LPI response / effect of low concentrations on LPI-mediated βarr2-GFP recruitment: agonist 3 μM LPI; for maximal inhibition of LPI response / maximal inhibition of SR141716A response: normalized to agonist response; for recruitment of βarr2-GFP by compound alone: no agonist, AEA 0.1–30 μM
How it was run: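 U2OS cells stably co-expressing HA-GPR55E and βarr2-GFP were seeded on glass coverslips, kept overnight at 37°C/5% CO2 and assayed in HBSS. Test compound (0.01–30 μM) was pre-incubated 15 min, then co-incubated 40 min RT with 3 μM LPI or 30 μM SR141716A. Fixation: 4% paraformaldehyde, 25 min. Imaging: 488 nm, 40X oil. Fluorescent pit counts were normalized to agonist response (100%), with sigmoidal fits for IC50. Three experiments in duplicate.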

[4] = test system: HA-GPR55E/βarr2-GFP U2OS cells; test: LDH cytotoxicity assay; assay type: cell-based; conditions: for toxicity to the cells (released LDH): at concentrations employed in this study (10 and 30 μM)
GPR55 [5] = molecular target: T1, GPR55; conditions: read-out: EC50, agonist at GPR55 (βarr2-GFP distribution); previous study; ref Kapur et al. 2009; cited from earlier work
GPR55 [6] = molecular target: T1, GPR55; conditions: read-out: agonist potency at GPR55; ref Ryberg et al., 2007; cited from earlier work
CB1 = conditions: read-out: agonist potency at CB1; ref Ryberg et al., 2007; cited from earlier work
CB2 = conditions: read-out: agonist potency at CB2; ref Ryberg et al., 2007; cited from earlier work
CB1 receptor = conditions: ref Porter et al., 2002; cited from earlier work
CB2 receptor = conditions: ref Porter et al., 2002; cited from earlier work
[7] = 10 μM + 3 μM LPI, % of total LDH activity
[8] = 10 μM + 30 μM SR141716A, % of total LDH activity
[9] = 10 μM alone, % of total LDH activity (1% Triton X-100)
[10] = 30 μM + 3 μM LPI, % of total LDH activity
[11] = 30 μM + 30 μM SR141716A, % of total LDH activity
[12] = 30 μM alone, % of total LDH activity (1% Triton X-100)

T1 sequence (Q9Y2T6 1-292 limits assumed): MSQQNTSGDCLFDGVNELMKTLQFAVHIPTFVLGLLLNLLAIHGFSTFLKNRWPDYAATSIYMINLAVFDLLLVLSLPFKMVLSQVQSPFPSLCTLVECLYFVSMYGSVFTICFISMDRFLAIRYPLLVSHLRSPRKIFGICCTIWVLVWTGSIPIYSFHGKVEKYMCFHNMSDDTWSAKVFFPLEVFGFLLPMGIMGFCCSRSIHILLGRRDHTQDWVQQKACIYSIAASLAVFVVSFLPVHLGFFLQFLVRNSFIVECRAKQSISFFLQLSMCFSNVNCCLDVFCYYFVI

For `CCCCCCC(C)(C)c1ccc([C@@H]2C[C@H](O)CC[C@H]2CCCO)c(O)c1` [CP55,940], the “type of activity at GPR55” value (GPR55 [1]; ref Henstridge et al. 2009, Kapur et al. 2009, Pineiro et al. 2011) is listed as “antagonist/partial agonist”.
In the case of `COc1ccc(-c2csc(NC(=O)CSc3nnc4c(C)cc5ccccc5n34)n2)cc1` [ML185, N-[4-(4-methoxyphenyl)-1,3-thiazol-2-yl]-2-[(4-methyl-[1,2,4]triazolo[4,3-a]quinolin-1-yl)sulfanyl]acetamide], the “GPR55 receptor internalization, compound alone” value (“GPR55 receptor internalization” for short) (GPR55 [2]; 5 μM) is reported as “resulted in receptor internalization”.
In the case of `Cc1cccc(N2CCN(C(=O)c3cc(S(=O)(=O)N(C)C)ccc3N3CCCC3)CC2)c1C` [ML184, 3-[4-(2,3-dimethylphenyl)piperazine-1-carbonyl]-N,N-dimethyl-4-pyrrolidin-1-ylbenzenesulfonamide], the “GPR55 receptor internalization” value (GPR55 [2]; 5 μM) is reported as “resulted in receptor internalization”.
With `COc1ccc(S(=O)(=O)N2CCOCC2)cc1NC(=O)c1cc2c(s1)CCCC2` [ML186, N-(2-methoxy-5-morpholin-4-ylsulfonylphenyl)-4,5,6,7-tetrahydro-1-benzothiophene-2-carboxamide] the “GPR55 receptor internalization” value (GPR55 [2]; 5 μM) was “resulted in receptor internalization”.
In the case of `CCCCC/C=C\C/C=C\C/C=C\C/C=C\CCCC(=O)NCCO` [AEA, N-arachidonyl ethanolamine], the IC50 (GPR55 [3]) is reported as 5910 nM and 12000 nM, the “maximal inhibition of LPI response” value (GPR55 [3]) is reported as 20% and the “maximal inhibition of SR141716A response” value (GPR55 [3]; agonist 30 μM SR141716A) is reported as 65%. For the same compound, the “recruitment of βarr2-GFP by compound alone” value (GPR55 [3]) was “did not result in recruitment of βarr2-GFP”, the “effect of low concentrations on LPI-mediated βarr2-GFP recruitment” value (GPR55 [3]; low concentrations) was “enhanced the recruitment” and the “effect on GPR55 internalization induced by ML184, ML185, ML186” value (GPR55 [2]) was “largely attenuated”. The “effect on LPI-induced GPR55 internalization” value (GPR55 [2]) was “markedly decreased receptor internalization”, the “effect on SR141716A-induced GPR55 internalization” value (GPR55 [2]) was “markedly decreased receptor internalization” and the “GPR55 receptor localization, compound alone” value (GPR55 [2]) was “membrane bound receptors”. For the same compound, the “Cell death, %” value [4, 7] was 6.12%, the “Cell death, %” value [4, 8] was 6.79% and the “Cell death, %” value [4, 9] was 5.90%. For the same compound, the “Cell death, %” value [4, 10] was 5.86%, the “Cell death, %” value [4, 11] was 8.02% and the “Cell death, %” value [4, 12] was 5.93%. For the same compound, the “toxicity to the cells (released LDH)” value [4] was “neither AEA nor virodhamine are toxic” and the “activation of GPR55” value (GPR55 [1]; previous findings of the laboratory, ref Kapur et al., 2009) was “did not activate GPR55”.
In the case of lysophosphatidylinositol [LPI], the “GPR55 receptor internalization” value (GPR55 [2]; 3 μM) is given as “loss of membrane staining and the appearance of cytosolic fluorescent aggregates corresponding to internalized receptors”, the “Cell death, %” value ([4]; 3 μM alone, % of total LDH activity (1% Triton X-100)) is given as 7.08% and the EC50 (GPR55 [5]) is given as 1200 nM.
In the case of `Cc1c(C(=O)NN2CCCCC2)nn(-c2ccc(Cl)cc2Cl)c1-c1ccc(Cl)cc1` [SR141716A, N-(piperidin-1-yl)-5-(4-chlorophenyl)-1-(2,4-dichlorophenyl)-4-methyl-1H-pyrazole-3-carboxamide], the “GPR55 receptor internalization” value (GPR55 [2]; 30 μM) is given as “loss of membrane staining and the appearance of cytosolic fluorescent aggregates corresponding to internalized receptors”, the “Cell death, %” value [4, 12] is given as 7.12% and the EC50 (GPR55 [5]) is given as 3900 nM.
In the case of `CCCCC/C=C\C/C=C\C/C=C\C/C=C\CCCC(=O)OCCN` [virodhamine, O-arachidonoyl ethanolamine], the “maximal inhibition of LPI response” value (GPR55 [3]) is reported as 46%, the “maximal inhibition of SR141716A response” value (GPR55 [3]; agonist 30 μM SR141716A) is reported as 68% and the “recruitment of βarr2-GFP by compound alone” value (GPR55 [3]) is reported as “weak recruitment of βarr2-GFP”. The “effect of low concentrations on LPI-mediated βarr2-GFP recruitment” value (GPR55 [3]; low concentrations) was “enhanced the recruitment”, the “effect of low concentrations on SR141716A-mediated βarr2-GFP recruitment” value (GPR55 [3]; low concentrations, agonist 30 μM SR141716A) was “enhanced the recruitment” and the “effect on GPR55 internalization induced by ML184, ML185, ML186” value (GPR55 [2]) was “largely attenuated”. For the same compound, the “effect on LPI-induced GPR55 internalization” value (GPR55 [2]) was “strikingly decreased receptor internalization”, the “effect on SR141716A-induced GPR55 internalization” value (GPR55 [2]) was “strikingly decreased receptor internalization” and the “GPR55 receptor localization, compound alone” value (GPR55 [2]) was “receptors were localized to the membrane”. For the same compound, the “Cell death, %” value [4, 7] was 6.94%, the “Cell death, %” value [4, 8] was 6.44% and the “Cell death, %” value [4, 9] was 7.27%. For the same compound, the “Cell death, %” value [4, 10] was 8.73%, the “Cell death, %” value [4, 11] was 6.93% and the “Cell death, %” value [4, 12] was 8.08%. The “toxicity to the cells (released LDH)” value [4] was “neither AEA nor virodhamine are toxic”, the EC50 (GPR55 [6]) was 12 nM and the EC50 (CB1) was 2900 nM. For the same compound, the EC50 (CB2) was 381 nM, the “type of activity at the CB1 receptor” value (CB1 receptor) was “partial agonist/antagonist” and the “type of activity at the CB2 receptor” value (CB2 receptor) was “full agonist”.
